Shown is part of a subset that was picked to be rich in hits.
T cruzi intra: blocks T. cruzi growth inside host cells; hit rate 4.9% among 22,000; AID 651903; activity score (inhibition), % at 5.01 µM; intracellular Trypanosoma cruzi in host cells, plate reader; in the data active = activity score above about 55%;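 note: parasites and compound incubated about four days before reading; 0% = median of neutral control wells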
YB-1 expression: YB-1 expression inhibition; U2OS, qRT-PCR YB-1 vs CDIP delta delta Cp, 16 h; hits give high values; zero = DMSO, each unit about twofold; delta delta Cp (YB-1 minus CDIP) (concentration not given with the values); hit rate 0.37% among 30,000;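 active = delta delta Cp rounded down to an integer at or above 3, about 3 SD of DMSO wells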;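 note: higher means less YB-1 transcript or more CDIP transcript relative to DMSO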
INS-1E ATP HTS: rescue of cytokine-induced death in INS-1E beta cells. hit rate 0.1% among 20,000. INS-1E cytokine-induced death, ATP luminescence, 48 h; normalised: neutral wells 0, positive control 100. protection from cytokine-induced ATP loss, % at 10 µM. AID 488910;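 active = mean replicate protection from cytokine-induced ATP loss at least 50% and at least 75% of replicates each reaching 50%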
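Assay system – rat INS-1E insulinoma cell line · Quantity – 8000 cells per well · Buffer or medium – RPMI without phenol red, 5% FBS · Schedule – 48 h co-treatment, 10 min post-lysis read · Technique – luminescent ATP assay (CellTiter-Glo)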
Starred values were filed as active, the others as inactive; ? = inconclusive; · = not tested or not shown.

SMILES	T cruzi intra	YB-1 expression	INS-1E ATP HTS
C[C@H](CO)N1C[C@H](C)[C@H](CN(C)S(=O)(=O)c2ccccc2)Oc2ncc(Br)cc2C1=O	20	-0.12	·
C[C@H](CO)N1C[C@H](C)[C@H](CN(C)C(=O)Nc2ccc(C(F)(F)F)cc2)Oc2c(NC(=O)c3ccc(-c4nccs4)cc3)cccc2C1=O	?	2.2	-55
O=S(=O)(c1ccccc1)N1CCN(Cc2cccc(OCCO)c2)CC1	·	0.51	·
Cc1ccc(S(=O)(=O)Nc2ccc3c(c2)CC(=O)N([C@@H](C)CO)C[C@H](C)[C@@H](CN(C)C)O3)cc1	-31	-0.14	5
C[C@H](CO)N1C[C@H](C)[C@H](CN(C)Cc2ccc(C(F)(F)F)cc2)Oc2ccc(NS(=O)(=O)c3ccccc3)cc2C1=O	66*	0.072	-19
COc1ccc(CN(C)C[C@@H]2Oc3ccc(NS(=O)(=O)c4ccc(C)cc4)cc3CC(=O)N([C@H](C)CO)C[C@H]2C)cc1	68*	-0.023	8
C=C[C@@H](OC)[C@H](OC(=O)Nc1ccc(SC)cc1)c1ccc(OCCO)cc1	·	0.15	·
Cc1noc(C)c1S(=O)(=O)Nc1ccc2c(c1)C(=O)N([C@@H](C)CO)C[C@@H](C)[C@H](CN(C)Cc1ccc(C(F)(F)F)cc1)O2	28	-0.4	-18
COc1ccc(S(=O)(=O)N(C)C[C@@H]2Oc3ccc(NC(=O)Cn4cnnn4)cc3C(=O)N([C@H](C)CO)C[C@H]2C)cc1	-14	1	13
C[C@H](CO)N1C[C@H](C)[C@H](CN(C)C)Oc2ncc(-c3ccc(F)cc3)cc2C1=O	65*	0.068	·
C[C@@H]1CN([C@@H](C)CO)C(=O)c2cccc(NC(=O)c3ccncc3)c2O[C@H]1CN(C)C(=O)NC1CCCCC1	-26	0.26	17
C[C@H]1CN([C@@H](C)CO)C(=O)c2cc(NC(=O)c3ccncc3)ccc2O[C@@H]1CN(C)CC1CCCCC1	8	0.009	1
COC(=O)CCCCCCC(=O)N/N=C/c1ccc(-c2cccc(Cl)c2)o1	27	-0.15	5
C[C@@H]1CN([C@H](C)CO)C(=O)c2cccc(NC(=O)c3cnccn3)c2O[C@H]1CN(C)S(=O)(=O)c1ccccc1	-12	-0.086	1
COCCOC(=O)N1C(=O)[C@@]2(c3cc(C#Cc4ccc(OC)cc4)ccc31)[C@H](c1ccc(O)cc1)N1[C@H](c3ccccc3)[C@H](c3ccccc3)OC(=O)[C@H]1[C@@H]2C(=O)N1CCCCCCC1	·	-0.031	·
C[C@@H]1CN([C@H](C)CO)C(=O)c2cccc(NC(=O)c3nc4ccccc4s3)c2O[C@@H]1CN(C)S(=O)(=O)c1ccc(Cl)cc1	43	-1.1	-19
Cc1ccc(S(=O)(=O)Nc2ccc3c(c2)CC(=O)N([C@H](C)CO)C[C@@H](C)[C@H](CN(C)Cc2ccc(C(=O)Nc4ccccc4N)cc2)O3)cc1	49	0.058	7
C[C@@H]1CN([C@H](C)CO)C(=O)c2cccc(NC(=O)c3ccncc3)c2O[C@H]1CN(C)C	-11	0.3	8
C[C@@H]1O[C@@H](O[C@H]2[C@H](O)[C@@H](O)[C@H](OC[C@H]3O[C@@H](OC(=O)[C@]45CCC(C)(C)CC4C4=CCC6[C@@]7(C)CC[C@H](O)C(C)(C)C7CC[C@@]6(C)[C@]4(C)CC5)[C@H](O)[C@@H](O)[C@@H]3O)O[C@@H]2CO)[C@H](O)[C@H](O)[C@H]1O (some centres undefined)	·	1.6	·
C[C@@H]1CCCCO[C@@H](CN(C)S(=O)(=O)c2cccs2)[C@@H](C)CN([C@H](C)CO)C(=O)c2cc(NC(=O)CCC(F)(F)F)ccc2O1	-23	0.26	0
C[C@@H]1CN([C@@H](C)CO)C(=O)c2cccc(NC(=O)C3CCCCC3)c2O[C@H]1CN(C)Cc1ccc(Oc2ccccc2)cc1	66*	-0.12	-95
Cc1noc(C)c1S(=O)(=O)Nc1cccc2c1O[C@@H](CN(C)CC1CC1)[C@@H](C)CN([C@@H](C)CO)C2=O	-15	0.16	1
COc1cccc(-c2cnc3c(c2)C(=O)N([C@H](C)CO)C[C@H](C)[C@H](CN(C)C)O3)c1	76*	-0.15	·
C[C@@H]1CN([C@H](C)CO)C(=O)c2cccc(NS(=O)(=O)c3ccccc3)c2O[C@@H]1CN(C)Cc1ccc(-c2ccccc2)cc1	14	0.25	-11
C[C@H](CO)N1C[C@H](C)[C@@H](CN(C)Cc2ccccc2)Oc2c(cccc2N(C)C)C1=O	-9	-0.063	5
SMILES	T cruzi intra	YB-1 expression	INS-1E ATP HTS
C[C@@H]1CN([C@H](C)CO)C(=O)c2cccc(NC(=O)Nc3ccccc3)c2O[C@H]1CN(C)CC1CC1	-7	-0.64	-3
COc1ccc(CN(C)C[C@H]2Oc3ccc(NS(=O)(=O)c4ccc(F)cc4)cc3CC(=O)N([C@H](C)CO)C[C@H]2C)cc1	52	-0.0022	1
CC(C)NC(=O)N(C)C[C@@H]1Oc2ccc(NS(=O)(=O)c3cccs3)cc2C(=O)N([C@@H](C)CO)C[C@H]1C	-9	0.038	·
CC(C)NC(=O)Nc1ccc2c(c1)C(=O)N([C@H](C)CO)C[C@H](C)[C@H](CN(C)Cc1ccc(C(F)(F)F)cc1)OCCCC[C@@H](C)O2	5	0.099	15
CCn1c(SCC(=O)Nc2cccc(Cl)c2Cl)nc2ccccc2c1=O	·	0.2	·
C[C@H]1CN([C@@H](C)CO)C(=O)Cc2cc(NC(=O)C3CC3)ccc2O[C@@H]1CN(C)Cc1ccc(C(=O)Nc2ccccc2N)cc1	51	0.19	-11
S=C1NCN(C2CCCCC2)CN1	·	0.44	·
COc1ccc(S(=O)(=O)N(C)C[C@@H]2Oc3ccc(NS(=O)(=O)c4cccs4)cc3CC(=O)N([C@H](C)CO)C[C@@H]2C)cc1	4	-0.038	-1
C[C@H](CO)N1C[C@H](C)[C@H](CN(C)S(=O)(=O)c2ccccc2)Oc2ncc(C#Cc3ccc(C(F)(F)F)cc3)cc2C1=O	78*	0.34	·
CNC(=O)C1OC(C)(C(C)(C)C)OC1C(=O)NC (centres undefined)	·	-0.044	·
C[C@@H]1CCCCO[C@H](CN(C)C(=O)Nc2ccc(C(F)(F)F)cc2)[C@@H](C)CN([C@H](C)CO)C(=O)c2cc(NC(=O)Nc3cccc4ccccc34)ccc2O1	67*	0.39	-7
C[C@H](CO)N1C[C@H](C)[C@@H](CN(C)Cc2ccc(-c3ccccc3)cc2)Oc2ccc(NS(=O)(=O)c3ccccc3)cc2C1=O	41*	-0.12	·
C[C@H]1CN([C@@H](C)CO)C(=O)Cc2cc(NC(=O)CCC(F)(F)F)ccc2O[C@@H]1CN(C)Cc1ccc(Oc2ccccc2)cc1	59*	-0.2	-11
